What all share (format): cell-based
Assay [1] deals with T1, Kv4.2 G314F mutant channels (co-injected with KChIP1b) (Rattus norvegicus, UniProt Q63881, G314F).
T1 sequence (Q63881 1-630 G314F): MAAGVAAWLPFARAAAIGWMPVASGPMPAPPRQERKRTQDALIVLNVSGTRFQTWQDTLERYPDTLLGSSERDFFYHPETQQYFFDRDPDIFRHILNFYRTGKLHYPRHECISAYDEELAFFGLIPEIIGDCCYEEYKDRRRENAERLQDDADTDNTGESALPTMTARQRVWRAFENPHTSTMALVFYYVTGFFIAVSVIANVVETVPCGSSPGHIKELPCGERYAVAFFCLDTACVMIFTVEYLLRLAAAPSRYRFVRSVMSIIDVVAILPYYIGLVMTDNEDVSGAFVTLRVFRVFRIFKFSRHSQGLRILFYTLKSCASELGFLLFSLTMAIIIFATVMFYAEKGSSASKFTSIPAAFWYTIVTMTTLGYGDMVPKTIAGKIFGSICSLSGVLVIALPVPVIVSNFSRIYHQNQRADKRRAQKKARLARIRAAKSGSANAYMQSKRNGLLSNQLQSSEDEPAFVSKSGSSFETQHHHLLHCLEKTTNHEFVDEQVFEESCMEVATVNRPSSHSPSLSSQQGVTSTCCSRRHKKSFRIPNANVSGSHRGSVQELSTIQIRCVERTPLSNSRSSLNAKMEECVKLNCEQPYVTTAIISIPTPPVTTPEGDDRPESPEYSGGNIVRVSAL
Put plainly: Two-electrode voltage clamp, G314F mutant Kv4.2/KChIP1b in Xenopus oocytes. The note with it: read-out: inhibition of the peak K+ current. In outline:
(§1)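 Rat Kv4.2 (WT or QuikChange mutant) RNA co-injected equimolar with KChIP1b, 5–10 ng/oocyte, into Xenopus oocytes held 1–5 d at 17–19 °C. Two-electrode voltage clamp at room temperature in perfused Na/K methanesulfonate HEPES saline, pH 7.4–7.5, with P/−4 or P/−6 leak subtraction. Peak current at +40 mV (from −90 mV) after 10 min of 10 μM AA is expressed relative to pre-AA current. Mean ± SE, n = cells.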
(In general: Two-electrode voltage clamp is typically applied to oocytes expressing channels or transporters.)

In assay [2] the target is T2, Kv4.2 L313F mutant channels (co-injected with KChIP1b) (Rattus norvegicus, UniProt Q63881, L313F).
T2 sequence (Q63881 1-630 L313F): T1 sequence (Q63881 1-630 G314F) with L313F, F314G
Put plainly: Two-electrode voltage clamp, L313F mutant Kv4.2/KChIP1b in Xenopus oocytes. Particulars: 10 µM AA. In a few lines:
as §1

Assay [3] has as its target T3, Kv4.2 V261F/K318Q double mutant channels (co-injected with KChIP1b) (Rattus norvegicus, UniProt Q63881, K318Q/V261F).
T3 sequence (Q63881 1-630 V261F/K318Q): T1 sequence (Q63881 1-630 G314F) with V261F, F314G, K318Q
In outline: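 Xenopus oocytes co-expressing rat Kv4.2 (WT or mutant) with equimolar KChIP1b were recorded by two-electrode voltage clamp at room temperature. Peak conductance was calculated as G = I/(Vm − Vh), with Vh = −100 mV, and normalized to each cell's Gmax. It was plotted against step potential without and with 10 μM AA and fit to a first-order Boltzmann function to give V1/2 and slope.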

By inhibition is commonly meant the percentage by which the read-out fell short of the control. The term Kd denotes the free concentration of one partner at which half of the binding sites on the other are occupied at equilibrium, for simple one-to-one binding. Read a low Kd as tighter binding.

Residue numbers refer to the chain shown, from its start.

`CCCCC/C=C\C/C=C\C/C=C\C/C=C\CCCC(=O)O` [AA, arachidonic acid]: the inhibition at 10 µM in assay [1] came out at 22%. For the same compound, the “sensitivity to AA” value in assay [2] is listed as “retained its sensitivity to AA”. In addition, in assay [3] (10 µM AA), the “V1/2 of conductance-voltage curve with AA” value is reported as −19.1 mV and the “slope factor (k) of Boltzmann fit with AA” value is 8.4. Moreover, binding in assay [3] (fitted Kd for AA inhibition of peak current, Hill equation, nH = 1, +40 mV) was characterised by a dissociation constant (Kd) of 45.7 µM.

For the origin of these results see PMC3667888 (Channels, 2013).
